# Laboratory results published in ChEMBL document CHEMBL2406974, “Xanthone glycoside constituents of Swertia kouitchensis with α-glucosidase inhibitory activity” (J Nat Prod, 2013).
# Assay: Inhibition of Saccharomyces cerevisiae alpha-glucosidase using p-nitrophenyl-alpha-D-glucopyranoside as substrate preincubated for 15 mins
# Summary of the method: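 Yeast enzyme at 0.6 U/mL in 0.1 M potassium phosphate buffer, pH 6.8. It was preincubated at 37 °C with test compound in water containing 0.5% DMSO. The reaction was started with 5.0 mM PNPG solution in the same buffer and incubated at 37 °C. It was stopped with 0.2 M Na2CO3 in phosphate buffer. Released p-nitrophenol was read at 405 nm, with IC50 as the output.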
row,Compound,IC50
1,COc1cc(O[C@@H]2O[C@H](CO[C@@H]3OC[C@@H](O)[C@H](O)[C@H]3O)[C@@H](O)[C@H](O)[C@H]2O)c2c(=O)c3c(OC)c(O)ccc3oc2c1OC,1500 µM
2,COc1cc(O[C@@H]2O[C@H](CO[C@@H]3OC[C@@H](O)[C@H](O)[C@H]3O)[C@@H](O)[C@H](O)[C@H]2O)c2c(=O)c3c(OC)c(OC)ccc3oc2c1OC,383 µM
3,COc1cc(O[C@@H]2O[C@H](CO)[C@@H](O)[C@H](O)[C@H]2O)c2c(=O)c3c(OC)c(O)ccc3oc2c1O,701 µM
4,COc1cc(O[C@@H]2O[C@H](CO[C@@H]3OC[C@@H](O)[C@H](O)[C@H]3O)[C@@H](O)[C@H](O)[C@H]2O)c2c(=O)c3c(OC)ccc(OC)c3oc2c1,360 µM
5,COc1cc(O[C@@H]2O[C@H](CO[C@@H]3OC[C@@H](O)[C@H](O)[C@H]3O)[C@@H](O)[C@H](O)[C@H]2O)c2c(=O)c3c(OC)c(OC)cc(OC)c3oc2c1,371 µM
6,COc1ccc(O)c2c(=O)c3c(O)cc(O[C@@H]4O[C@H](CO[C@@H]5OC[C@@H](O)[C@H](O)[C@H]5O)[C@@H](O)[C@H](O)[C@H]4O)c(OC)c3oc12,184 µM
7,COc1cc(O[C@@H]2O[C@H](CO[C@@H]3O[C@H](CO)[C@@H](O)[C@H](O)[C@H]3O)[C@@H](O)[C@H](O)[C@H]2O)c2c(=O)c3cccc(OC)c3oc2c1,956 µM
8,COc1cc(O[C@@H]2O[C@H](CO[C@@H]3O[C@H](CO)[C@@H](O)[C@H](O)[C@H]3O)[C@@H](O)[C@H](O)[C@H]2O)c2c(=O)c3c(O)ccc(OC)c3oc2c1,693 µM
9,COc1cc(O)c2c(=O)c3c(O)c(O[C@@H]4O[C@H](CO)[C@@H](O)[C@H](O)[C@H]4O[C@@H]4O[C@@H](C)[C@H](O)[C@@H](O)[C@H]4O)ccc3oc2c1,> 1720 µM
10,COc1cc(O)c2c(=O)c3c(O[C@@H]4O[C@H](CO)[C@@H](O)[C@H](O)[C@H]4O)c(O[C@@H]4O[C@@H](C)[C@H](O)[C@@H](O)[C@H]4O)ccc3oc2c1,714 µM
11,COc1cc(O[C@@H]2O[C@H](CO[C@@H]3OC[C@@H](O)[C@H](O)[C@H]3O)[C@@H](O)[C@H](O)[C@H]2O)c2c(=O)c3c(O)c(OC)ccc3oc2c1,451 µM
12,C[C@H]1O[C@H](O[C@H]2[C@H](O)[C@@H](O)[C@@H](O[C@H]3[C@H](O)[C@@H](O)C(O)O[C@@H]3CO)O[C@@H]2CO)[C@H](O)[C@@H](O)[C@@H]1N[C@H]1C=C(CO)[C@@H](O)[C@H](O)[C@H]1O (some centres undefined) [ACARBOSE],627 µM
13,O=c1c2cc(O)c(O)cc2oc2cc(O)c([C@@H]3O[C@H](CO)[C@@H](O)[C@H](O)[C@H]3O)c(O)c12 [MANGIFERIN],296 µM
14,COc1cc(O)c2c(=O)c3c(O[C@@H]4O[C@H](CO)[C@@H](O)[C@H](O)[C@H]4O)ccc(O)c3oc2c1 [SWERTIANOLIN],126 µM
